Values after ≈ are worked out from the molar mass of the structure shown. Active and inactive are the calls of the source. No cut-off for these calls is given here.
Legend:
Bacillus cereus [1] = test: Antimicrobial activity against Bacillus cereus at 10 ug/disk after 24 hrs by disk diffusion assay; type: functional
Procedure, shortened: (§1)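 Disc diffusion on 4 mm filter discs. Bacteria are grown overnight in LB at 28 C, then adjusted in saline to 1.0 × 10^5 cfu/ml. The suspension is mixed into top agar over peptone agar plates. Plates are incubated 24 h at 28 C, and growth-inhibition zone diameter is measured. Streptomycin and ampicillin controls are applied from a 1 mg/ml stock. Tests are done in duplicate.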

Bacillus cereus [2] = test: Antimicrobial activity against Bacillus cereus at 1 umol/spot after 18 hrs by TLC-bioautographic method; type: functional
Procedure, shortened: (§2)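 TLC bioautography. Samples are spotted on silica gel TLC plates, then sprayed with bacteria (1.0 × 10^5 cfu/ml) in tryptic soy broth. Plates are incubated 18 h at 37 C and sprayed with 3% aqueous p-iodonitrotetrazolium violet. After a further 3 h, growth is stopped with 70% EtOH. White zones on a pink background are scored as inhibition-zone diameter with standard errors.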

Pseudomonas aeruginosa [3] = test: Antimicrobial activity against Pseudomonas aeruginosa at 10 ug/disk after 24 hrs by disk diffusion assay; type: functional; procedure, shortened: as §1
Micrococcus flavus [4] = test: Antimicrobial activity against Micrococcus flavus at 1 umol/spot after 18 hrs by TLC-bioautographic method; type: functional; procedure, shortened: as §2
Bacillus cereus [5] = test: Antimicrobial activity against Bacillus cereus after 24 hrs by microdilution technique; type: functional
Procedure, shortened: (§3)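 Broth microdilution in LB medium. Inoculum is 1.0 × 10^4 cfu per well, from a saline-adjusted suspension of 1.0 × 10^5 cfu/ml. Compounds are dissolved in DMSO. Incubated 24 h at 28 C. MIC is the lowest concentration with no visible growth under a binocular microscope. MBC is read by subculture into fresh broth for 72 h, with no growth taken as 99.5% kill. OD is read at 655 nm.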

Escherichia coli [6] = test: Antimicrobial activity against Escherichia coli at 1 umol/disk after 24 hrs by disk diffusion assay; type: functional; procedure, shortened: as §1
Staphylococcus aureus [7] = test: Antimicrobial activity against Staphylococcus aureus at 10 ug/disk after 24 hrs by disk diffusion assay; type: functional; procedure, shortened: as §1
Enterobacter cloacae [8] = test: Antimicrobial activity against Enterobacter cloacae at 1 umol/disk after 24 hrs by disk diffusion assay; type: functional; procedure, shortened: as §1
Salmonella typhimurium [9] = test: Antimicrobial activity against Salmonella Typhimurium at 1 umol/spot after 18 hrs by TLC-bioautographic method; type: functional, Salmonella enterica subsp. enterica serovar Typhimurium; procedure, shortened: as §2
Escherichia coli [10] = test: Antimicrobial activity against Escherichia coli after 24 hrs by microdilution technique; type: functional; procedure, shortened: as §3
Staphylococcus aureus [11] = test: Antimicrobial activity against Staphylococcus aureus after 24 hrs by microdilution technique; type: functional; procedure, shortened: as §3
Staphylococcus aureus [12] = test: Antimicrobial activity against Staphylococcus aureus at 1 umol/disk after 24 hrs by disk diffusion assay; type: functional; procedure, shortened: as §1
Listeria monocytogenes [13] = test: Antimicrobial activity against Listeria monocytogenes at 1 umol/disk after 24 hrs by disk diffusion assay; type: functional; procedure, shortened: as §1
Salmonella typhimurium [14] = test: Antimicrobial activity against Salmonella Typhimurium after 24 hrs by microdilution technique; type: functional, Salmonella enterica subsp. enterica serovar Typhimurium; conditions: Salmonella enterica; procedure, shortened: as §3
Listeria monocytogenes [15] = test: Antimicrobial activity against Listeria monocytogenes after 24 hrs by microdilution technique; type: functional; procedure, shortened: as §3
Pseudomonas aeruginosa [16] = test: Antimicrobial activity against Pseudomonas aeruginosa at 1 umol/spot after 18 hrs by TLC-bioautographic method; type: functional; procedure, shortened: as §2
Salmonella typhimurium [17] = test: Antimicrobial activity against Salmonella Typhimurium at 1 umol/disk after 24 hrs by disk diffusion assay; type: functional, organism-based; conditions: Salmonella enterica subsp. enterica serovar Typhimurium; procedure, shortened: as §1
Enterobacter cloacae [18] = test: Antimicrobial activity against Enterobacter cloacae at 10 ug/disk after 24 hrs by disk diffusion assay; type: functional; procedure, shortened: as §1
Pseudomonas aeruginosa [19] = test: Antimicrobial activity against Pseudomonas aeruginosa at 1 umol/disk after 24 hrs by disk diffusion assay; type: functional; procedure, shortened: as §1
Salmonella typhimurium [20] = test: Antimicrobial activity against Salmonella Typhimurium at 10 ug/disk after 24 hrs by disk diffusion assay; type: functional, organism-based; conditions: Salmonella enterica subsp. enterica serovar Typhimurium; procedure, shortened: as §1
Pseudomonas aeruginosa [21] = test: Antimicrobial activity against Pseudomonas aeruginosa after 24 hrs by microdilution technique; type: functional; procedure, shortened: as §3
Staphylococcus aureus [22] = test: Antimicrobial activity against Staphylococcus aureus at 1 umol/spot after 18 hrs by TLC-bioautographic method; type: functional; procedure, shortened: as §2
Listeria monocytogenes [23] = test: Antimicrobial activity against Listeria monocytogenes at 1 umol/spot after 18 hrs by TLC-bioautographic method; type: functional; procedure, shortened: as §2
Listeria monocytogenes [24] = test: Antimicrobial activity against Listeria monocytogenes at 10 ug/disk after 24 hrs by disk diffusion assay; type: functional; procedure, shortened: as §1
Micrococcus flavus [25] = test: Antimicrobial activity against Micrococcus flavus at 10 ug/disk after 24 hrs by disk diffusion assay; type: functional; procedure, shortened: as §1
Escherichia coli [26] = test: Antimicrobial activity against Escherichia coli at 1 umol/spot after 18 hrs by TLC-bioautographic method; type: functional; procedure, shortened: as §2
Enterobacter cloacae [27] = test: Antimicrobial activity against Enterobacter cloacae at 1 umol/spot after 18 hrs by TLC-bioautographic method; type: functional; procedure, shortened: as §2
Micrococcus flavus [28] = test: Antimicrobial activity against Micrococcus flavus after 24 hrs by microdilution technique; type: functional; procedure, shortened: as §3
Escherichia coli [29] = test: Antimicrobial activity against Escherichia coli at 10 ug/disk after 24 hrs by disk diffusion assay; type: functional; procedure, shortened: as §1
Micrococcus flavus [30] = test: Antimicrobial activity against Micrococcus flavus at 1 umol/disk after 24 hrs by disk diffusion assay; type: functional; procedure, shortened: as §1
Enterobacter cloacae [31] = test: Antimicrobial activity against Enterobacter cloacae after 24 hrs by microdilution technique; type: functional; procedure, shortened: as §3
Bacillus cereus [32] = test: Antimicrobial activity against Bacillus cereus at 1 umol/disk after 24 hrs by disk diffusion assay; type: functional; procedure, shortened: as §1

MIC (Bacillus cereus [5]) [µM]	MIC (Escherichia coli [10]) [µM]	MIC (Staphylococcus aureus [11]) [µM]	MIC (Salmonella typhimurium [14]) [µM]	MIC (Listeria monocytogenes [15]) [µM]	SMILES	inhibition zone (IZ) (Bacillus cereus [1])	inhibition zone (IZ) (Bacillus cereus [2])	inhibition zone (IZ) (Pseudomonas aeruginosa [3])	inhibition zone (IZ) (Micrococcus flavus [4])	MBC (Bacillus cereus [5]) [µM]	inhibition zone (IZ) (Escherichia coli [6])	inhibition zone (IZ) (Staphylococcus aureus [7])	inhibition zone (IZ) (Enterobacter cloacae [8])	MBC (Escherichia coli [10]) [µM]	MBC (Staphylococcus aureus [11]) [µM]	inhibition zone (IZ) (Staphylococcus aureus [12])	inhibition zone (IZ) (Listeria monocytogenes [13])	MBC (Salmonella typhimurium [14]) [µM]	MBC (Listeria monocytogenes [15]) [µM]	inhibition zone (IZ) (Pseudomonas aeruginosa [16])	other results
696 (≈ 400 µg/mL)	348 (≈ 200 µg/mL)	696 (≈ 400 µg/mL)	348 (≈ 200 µg/mL)	696 (≈ 400 µg/mL)	CC(=O)N1N=C(c2ccc(Nc3nc(Nc4ccccc4)nc(Nc4ccccc4)n3)cc2)CC1c1ccc(Cl)cc1 (stereo not given)	inactive	0.08 millimeter	inactive	inactive	696 (≈ 400 µg/mL)	inactive	inactive	inactive	696 (≈ 400 µg/mL)	696 (≈ 400 µg/mL)	inactive	inactive	696 (≈ 400 µg/mL)	696 (≈ 400 µg/mL)	inactive	inhibition zone (IZ) (Salmonella typhimurium [9]): 0.07 millimeter; inhibition zone (IZ) (Salmonella typhimurium [17]): inactive; inhibition zone (IZ) (Enterobacter cloacae [18]): inactive; inhibition zone (IZ) (Pseudomonas aeruginosa [19]): inactive; inhibition zone (IZ) (Salmonella typhimurium [20]): inactive; MBC (Pseudomonas aeruginosa [21]): 696 µM (≈ 400 µg/mL); MIC (Pseudomonas aeruginosa [21]): 696 µM (≈ 400 µg/mL); inhibition zone (IZ) (Staphylococcus aureus [22]): 0.08 millimeter; inhibition zone (IZ) (Listeria monocytogenes [23]): 0.09 millimeter; inhibition zone (IZ) (Listeria monocytogenes [24]): inactive; inhibition zone (IZ) (Micrococcus flavus [25]): inactive; inhibition zone (IZ) (Escherichia coli [26]): inactive; inhibition zone (IZ) (Enterobacter cloacae [27]): 0.09 millimeter; MBC (Micrococcus flavus [28]): 696 µM (≈ 400 µg/mL); MIC (Micrococcus flavus [28]): 696 µM (≈ 400 µg/mL); inhibition zone (IZ) (Escherichia coli [29]): inactive; inhibition zone (IZ) (Micrococcus flavus [30]): inactive; MBC (Enterobacter cloacae [31]): 696 µM (≈ 400 µg/mL); MIC (Enterobacter cloacae [31]): 696 µM (≈ 400 µg/mL); inhibition zone (IZ) (Bacillus cereus [32]): inactive
195 (≈ 100 µg/mL)	195 (≈ 100 µg/mL)	195 (≈ 100 µg/mL)	195 (≈ 100 µg/mL)	780 (≈ 401 µg/mL)	Nc1nc(-c2ccc(Nc3nc(Nc4ccccc4)nc(Nc4ccccc4)n3)cc2)cc(-c2ccco2)n1	inactive	inactive	inactive	0.07 millimeter	390 (≈ 200 µg/mL)	0.05 millimeter	inactive	inactive	390 (≈ 200 µg/mL)	390 (≈ 200 µg/mL)	inactive	inactive	390 (≈ 200 µg/mL)	780 (≈ 401 µg/mL)	inactive	inhibition zone (IZ) (Salmonella typhimurium [9]; Salmonella enterica subsp. enterica serovar Typhimurium): inactive; inhibition zone (IZ) (Salmonella typhimurium [17]): inactive; inhibition zone (IZ) (Enterobacter cloacae [18]): inactive; inhibition zone (IZ) (Pseudomonas aeruginosa [19]): inactive; inhibition zone (IZ) (Salmonella typhimurium [20]): inactive; MBC (Pseudomonas aeruginosa [21]): 780 µM (≈ 401 µg/mL); MIC (Pseudomonas aeruginosa [21]): 780 µM (≈ 401 µg/mL); inhibition zone (IZ) (Staphylococcus aureus [22]): 0.06 millimeter; inhibition zone (IZ) (Listeria monocytogenes [23]): 0.08 millimeter; inhibition zone (IZ) (Listeria monocytogenes [24]): inactive; zone of inhibition at 10 µg/disc (Micrococcus flavus [25]; read-out: IZ): 6 mm; inhibition zone (IZ) (Escherichia coli [26]): 0.08 millimeter; inhibition zone (IZ) (Enterobacter cloacae [27]): 0.08 millimeter; MBC (Micrococcus flavus [28]): 390 µM (≈ 200 µg/mL); MIC (Micrococcus flavus [28]): 195 µM (≈ 100 µg/mL); zone of inhibition at 10 µg/disc (Escherichia coli [29]; read-out: IZ): 10 mm; inhibition zone (IZ) (Micrococcus flavus [30]): 0.03 millimeter; MBC (Enterobacter cloacae [31]): 390 µM (≈ 200 µg/mL); MIC (Enterobacter cloacae [31]): 195 µM (≈ 100 µg/mL); inhibition zone (IZ) (Bacillus cereus [32]): inactive
